Data on 33 compounds can be found in ChEMBL document CHEMBL3120072, “Alkynyl-coumarinyl ethers as MAO-B inhibitors” (Bioorg Med Chem, 2014).

Bounds are passed on as bounds.

Data set [1] has as its target T1, Amine oxidase [flavin-containing] B (Homo sapiens, UniProt P27338).
T1 sequence (P27338 whole entry): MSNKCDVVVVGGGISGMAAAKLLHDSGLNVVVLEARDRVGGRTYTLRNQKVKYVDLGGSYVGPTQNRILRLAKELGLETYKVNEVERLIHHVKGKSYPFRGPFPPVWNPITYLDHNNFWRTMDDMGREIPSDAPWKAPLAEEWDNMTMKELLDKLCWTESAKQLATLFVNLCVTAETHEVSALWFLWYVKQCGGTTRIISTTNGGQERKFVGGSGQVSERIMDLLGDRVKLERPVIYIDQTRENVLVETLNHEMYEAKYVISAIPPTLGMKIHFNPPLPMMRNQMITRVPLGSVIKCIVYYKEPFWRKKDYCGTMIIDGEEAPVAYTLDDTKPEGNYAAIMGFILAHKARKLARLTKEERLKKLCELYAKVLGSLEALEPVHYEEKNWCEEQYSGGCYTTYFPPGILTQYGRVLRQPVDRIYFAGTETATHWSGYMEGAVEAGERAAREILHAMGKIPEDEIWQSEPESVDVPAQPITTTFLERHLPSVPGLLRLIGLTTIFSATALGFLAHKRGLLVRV
The data set can be described thus: Reversible inhibition of human MAO-B using p-tyramine as substrate at IC80 incubated for 1 hr prior to increasing substrate concentration measured for 5 hrs by fluorescence analysis. The procedure, abridged:
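Human MAO-B preincubated 1 h with inhibitor at about its IC80. Reaction started with p-tyramine (10 µM). After 22 min, substrate raised to a final 1 mM. Recovery of activity followed by fluorescence over 5 h.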

Data set [2] deals with T2, Amine oxidase [flavin-containing] A (Homo sapiens, UniProt P21397).
T2 sequence (P21397 whole entry): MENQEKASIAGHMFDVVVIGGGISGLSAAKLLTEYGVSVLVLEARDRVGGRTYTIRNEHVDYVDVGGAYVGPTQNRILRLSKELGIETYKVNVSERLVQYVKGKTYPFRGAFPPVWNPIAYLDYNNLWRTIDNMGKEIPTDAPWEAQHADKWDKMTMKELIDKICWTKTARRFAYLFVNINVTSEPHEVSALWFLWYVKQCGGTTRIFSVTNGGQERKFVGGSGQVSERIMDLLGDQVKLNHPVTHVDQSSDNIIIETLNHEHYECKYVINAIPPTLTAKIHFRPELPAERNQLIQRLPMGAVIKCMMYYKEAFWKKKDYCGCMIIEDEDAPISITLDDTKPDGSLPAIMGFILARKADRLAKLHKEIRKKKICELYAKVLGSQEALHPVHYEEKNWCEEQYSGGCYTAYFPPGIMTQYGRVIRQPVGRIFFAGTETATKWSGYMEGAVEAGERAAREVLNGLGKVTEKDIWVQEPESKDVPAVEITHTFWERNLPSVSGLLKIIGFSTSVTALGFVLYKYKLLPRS
Kind of data set: Inhibition of human recombinant MAO-A expressed in baculovirus infected insect cells assessed as hydrogen peroxide production using p-tyramine as substrate incubated for 30 mins prior to substrate addition measured for 45 mins by Amplex Red monoamine oxidase assay. The procedure, abridged: (§1)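 Human recombinant enzyme in 50 mM sodium phosphate pH 7.4. Test compound in DMSO preincubated with enzyme for 30 min at room temperature. Reaction started with p-tyramine (final 150 µM) plus Amplex Red/HRP and kept in the dark. Resorufin fluorescence (ex 544, em 590 nm) read over 45 min. IC50 values from three experiments.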

The species entered for data set [3] is Homo sapiens. Kind of data set: Selectivity ratio of IC50 for human recombinant MAO-A to IC50 for human recombinant MAO-B. The procedure, abridged:
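Ratio calculated as IC50 (MAO-A) divided by IC50 (MAO-B), from Amplex Red assays with p-tyramine on human recombinant enzymes.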

The nature of data set [4]: Lipophilicity, log D of the compound at pH 7.4 by HPLC analysis. In kind it is physicochemical. Particulars: buffer; call rule not given here. The procedure, abridged: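 Retention-based HPLC on a C18 column at 40 °C and 0.8 mL/min. Linear gradient with 10 mM ammonium acetate. UV read at 254 nm. Atenolol, metoprolol, diltiazem, labetalol and triphenylene used as references. Compounds injected from DMSO solutions (0.5 mg/mL) in duplicate.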

In data set [5] the target is T1, Amine oxidase [flavin-containing] B. Kind of data set: Inhibition of human recombinant MAO-B expressed in baculovirus infected insect cells assessed as hydrogen peroxide production using p-tyramine as substrate incubated for 30 mins prior to substrate addition measured for 45 mins by Amplex Red monoamine oxidase assay. The procedure, abridged:
as §1

In the case of `C[C@H](NCc1ccc(OCc2cccc(F)c2)cc1)C(N)=O` [SAFINAMIDE], the “inhibition (INH)” value in data set [1] is “Active”.

Turning to `C#CCCCCOc1ccc2cc(-c3ccc(OC)cc3)c(=O)oc2c1`, the IC50 (commonly the point on the concentration scale where inhibition reaches its midpoint) was greater than 10000 nM in data set [2] and 2.96 nM in data set [5]. In addition, in data set [3], the Ratio IC50 is greater than 3400. Moreover, the pH-dependent lipophilicity (logD) (commonly lipophilicity at a set pH, counting ionised and neutral species) in data set [4] worked out at 4.3. Besides, the “inhibition (INH)” value in data set [1] is given as “Active”.

For `C#CCCCOc1ccc2ccc(=O)oc2c1`, the IC50 in data set [2] was 3520 nM; in data set [5], 91.8 nM. The Ratio IC50 in data set [3] stood at 38.

For `C#CCCCOc1ccc2cc(C(=O)N3CCN(C(=O)OC(C)(C)C)CC3)c(=O)oc2c1`, the IC50 is greater than 10000 nM in data set [2] and 10000 nM in data set [5].

As to `COC(=O)c1cc2cc(OCc3cccc(Cl)c3)ccc2oc1=O`, the concentration for half-maximal inhibition (IC50) in data set [2] was greater than 10000 nM; in data set [5] it was 31.5 nM. The Ratio IC50 in data set [3] is greater than 320.

For `C#CCCCCOc1ccc2ccc(=O)oc2c1`, the IC50 in data set [2] was 367 nM; in data set [5], 2.62 nM. In addition, the Ratio IC50 in data set [3] was 140.

Turning to `C#CCCCCOc1ccc2c(C)cc(=O)oc2c1`, the half-inhibitory concentration (IC50) was found to be 59.9 nM in data set [2] and 0.77 nM in data set [5]. For the same compound, the Ratio IC50 in data set [3] came to 78.

Consider `C#CCNCCOc1ccc2cc(C(=O)OC)c(=O)oc2c1`, for which the half-inhibitory concentration (IC50) in data set [2] is 2680 nM; in data set [5] it was 377 nM. Also, in data set [3], the Ratio IC50 was found to be 7. Moreover, the logD in data set [4] was determined as 0.5.

As to `CC(=O)Nc1cc2ccc(OCc3cccc(Cl)c3)cc2oc1=O`, the values for the IC50 in data set [2] and in data set [5] were 62.7 nM and 13.5 nM, respectively. For the same compound, in data set [3], the Ratio IC50 came out at 5.

With `C#CCCCOc1ccc2cc(C(=O)c3ccc(OC)cc3)c(=O)oc2c1`, the IC50 in data set [2] was greater than 10000 nM; in data set [5], 535 nM. In data set [3], the Ratio IC50 was greater than 19. For the same compound, the logD in data set [4] worked out at 3.1.

Regarding `COC(=O)c1cc2ccc(OCCc3ccc(Cl)cc3)cc2oc1=O`, the IC50 in data set [2] was 74.8 nM; in data set [5], 1.41 nM. Further, the Ratio IC50 in data set [3] is 53. Also, the logD in data set [4] was found to be 3.9.

With `C#CCCCCOc1ccc2c(c1)NC(=O)CC2`, the IC50 is greater than 10000 nM in data set [2] and 52.6 nM in data set [5]. Besides, the Ratio IC50 in data set [3] is greater than 190. The compound also gave a pH-dependent lipophilicity (logD) in data set [4] of 1.6.

As to `C#CCCCOc1ccc2c(C)cc(=O)oc2c1`, the concentration for half-maximal inhibition (IC50) in data set [2] came out at 553 nM; in data set [5] it was 18.2 nM. In data set [3], the Ratio IC50 stood at 30.

As to `COC(=O)c1cc2ccc(OCc3cccc(F)c3)cc2oc1=O`, the IC50 is 77.2 nM in data set [2] and 0.588 nM in data set [5]. Further, the Ratio IC50 in data set [3] turned out to be 130. This compound also gave a logD in data set [4] of 3.2.

For `C#CCNCCOc1ccc2ccc(=O)oc2c1`, the concentration for half-maximal inhibition (IC50) in data set [2] came out at 10000 nM; in data set [5] it was 852 nM. For the same compound, in data set [3], the Ratio IC50 was determined as 12.

For the compound `C#CCCCOc1ccc2cc(NC(C)=O)c(=O)oc2c1`, the figures for the 50% inhibitory concentration (IC50) in data set [2] and in data set [5] were 930 nM and 43.6 nM, respectively. Further, in data set [3], the Ratio IC50 turned out to be 21.

For the compound `C#CCCCOc1ccc2cc(C(=O)Nc3ccc(F)cc3)c(=O)oc2c1`, the IC50 in data set [2] and in data set [5] was greater than 10000 nM each time.

Turning to `C#CCOc1ccc2cc(C(=O)OC)c(=O)oc2c1`, the figures for the 50% inhibitory concentration (IC50) in data set [2] and in data set [5] were 1570 nM and 1790 nM, respectively. Further, in data set [3], the Ratio IC50 stood at 1.

Consider `C#CCCCOc1ccc2oc(=O)c(C(=O)OC)cc2c1`, for which the IC50 in data set [2] was greater than 10000 nM; in data set [5], 1440 nM. Further, the Ratio IC50 in data set [3] was greater than 7.

For the compound `COC(=O)c1cc2cc(OCCc3ccc(Cl)cc3)ccc2oc1=O`, the IC50 in data set [2] is greater than 10000 nM; in data set [5], 120 nM. The Ratio IC50 in data set [3] is greater than 83.

For `C#CCCCCOc1ccc2oc(=O)c(C(=O)c3ccc(OC)cc3)cc2c1`, the 50% inhibitory concentration (IC50) in data set [2] and in data set [5] was greater than 10000 nM throughout.

Regarding `COC(=O)c1cc2cc(OC/C=C(\C)CCC=C(C)C)ccc2oc1=O`, the concentration for half-maximal inhibition (IC50) in data set [2] is greater than 10000 nM; in data set [5], 325 nM. In addition, the Ratio IC50 in data set [3] is greater than 31.

`COC(=O)c1cc2ccc(OC/C=C(\C)CCC=C(C)C)cc2oc1=O`: the values for the IC50 in data set [2] and in data set [5] were 10000 nM and 78.9 nM, respectively. For the same compound, the Ratio IC50 in data set [3] was found to be 130.

For `C#CCCCCOc1ccc2cc(C(=O)c3ccc(OC)cc3)c(=O)oc2c1`, the concentration for half-maximal inhibition (IC50) is greater than 10000 nM in data set [2] and 67.1 nM in data set [5]. In data set [3], the Ratio IC50 is greater than 150. In data set [4], this compound showed a logD of 3.5.

`C#CCCCOc1ccc2cc(C(=O)OC)c(=O)oc2c1`: the half-inhibitory concentration (IC50) in data set [2] was determined as 953 nM; in data set [5] it was 82.4 nM. Moreover, the Ratio IC50 in data set [3] amounted to 12.

With `C#CCCCOc1cccc2cc(C(=O)OC)c(=O)oc12`, the half-maximal inhibitory concentration (IC50) in data set [2] and in data set [5] was greater than 10000 nM in each case.

In the case of `C#CCCOc1ccc2cc(C(=O)OC)c(=O)oc2c1`, the half-maximal inhibitory concentration (IC50) came out at 818 nM in data set [2] and 258 nM in data set [5]. In addition, the Ratio IC50 in data set [3] amounted to 3.

Consider `C#CCCCOc1ccc2cc(C(=O)O)c(=O)oc2c1`, for which the half-maximal inhibitory concentration (IC50) in data set [2] and in data set [5] was greater than 10000 nM each time.

Take `C#CCCCCOc1ccc2oc(=O)c(C(=O)OC)cc2c1`: the IC50 in data set [2] was greater than 10000 nM; in data set [5] it was 123 nM. In addition, the Ratio IC50 in data set [3] was greater than 81.

`C#CCCCCOc1ccc2oc(=O)c(NC(C)=O)cc2c1`: the IC50 was greater than 10000 nM in data set [2] and 24.7 nM in data set [5]. For the same compound, the Ratio IC50 in data set [3] is greater than 400. In addition, the logD in data set [4] was 2.4.

Consider `C#CCCCCOc1ccc2cc(C(=O)OC)c(=O)oc2c1`, for which the IC50 in data set [2] came out at 9.64 nM; in data set [5], 1.41 nM. In addition, in data set [3], the Ratio IC50 was found to be 7. Also, in data set [4], the logD was found to be 2.5. In addition, in data set [1], the “inhibition (INH)” value was “Active”.

As to `C#CCCCCOc1ccc2cc(NC(C)=O)c(=O)oc2c1`, the results for the IC50 in data set [2] and in data set [5] were 66.8 nM and 41.7 nM, respectively. For the same compound, the Ratio IC50 in data set [3] is 2.

Turning to `CCCCCCOc1ccc2cc(C(=O)OC)c(=O)oc2c1`, the half-inhibitory concentration (IC50) in data set [2] stood at 66.1 nM; in data set [5], 0.875 nM. The Ratio IC50 in data set [3] is 75. Moreover, in data set [4], the logD is 4.2.
